For assay [1], the system named is Nucleic Acid. Kind of assay: Compound was tested for its binding affinity towards poly(AT). The assay is classed as nucleic-acid assay. The method in brief: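 Double-stranded poly(dA-dT)·poly(dA-dT) concentration set using a molar extinction coefficient of 13,900 M^-1 cm^-1. Binding was followed by recording UV–vis spectra.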
Assay [2] concerns Caov-3 cell line. The assay is described as follows: (§1) Compound was tested for cytotoxicity against CaOv3 human solid tumor cell line. The assay is classed as functional. The method in brief: (§2)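 MTT assay: drugs added 24 h after plating at nine concentrations; cells grown 72 h with drug, then MTT (2.5 mg/mL solution in PBS) added for 3 h. Formazan dissolved in DMSO, absorbance read at 570 nm. IC50 taken from dose/inhibition curves.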

In assay [3] the test system is A549. The assay is described as follows: (§3) Compound was tested for cytotoxicity against A-549 human solid tumor cell line. The assay is classed as functional.
For assay [4], the system named is MCF7. Kind of assay: (§4) Compound was tested for cytotoxicity against MCF-7 human solid tumor cell line. The assay is classed as functional.
The test system of assay [5] is Nucleic Acid. The assay is described as follows: Compound was tested for its binding affinity towards calf thymus DNA. Particulars: Bos taurus; call rule not given here. The assay is classed as nucleic-acid assay. In a few lines:
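Calf thymus DNA concentration set using a molar extinction coefficient of 13,200 M^-1 cm^-1. Binding was followed by recording UV–vis spectra.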

For assay [6], the system named is HT-29. Kind of assay: (§5) Compound was tested for cytotoxicity against HT-29 human solid tumor cell line. The class given is functional.
The test system of assay [7] is Nucleic Acid. Kind of assay: Compound was tested for its binding affinity towards poly(GC). The assay is classed as nucleic-acid assay. In a few lines:
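Double-stranded poly(dG-dC)·poly(dG-dC) concentration set using a molar extinction coefficient of 13,200 M^-1 cm^-1. Binding was followed by recording UV–vis spectra.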

The subject of assay [8] is MCF7. The description is as §4. The class given is functional, cell-based. In a few lines:
as §2

Assay [9] deals with HT-29. The assay is described as §5. The class given is functional, cell-based. In a few lines: as §2
Assay [10] relates to Caov-3 cell line. The assay is described as §1. The assay is classed as functional, cell-based. The method in brief:
as §2

Assay [11] deals with A549. The assay is described as §3. The assay is classed as functional, cell-based. The method in brief:
as §2

The test system of assay [12] is Caov-3 cell line. The assay is described as follows: Compound was tested for cytotoxicity against CaOv3 human solid tumor cell line; NA=Not active. The assay is classed as functional, cell-based. In a few lines:
(§6)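 MTT assay on adherent solid tumor lines. Drug added 24 h after plating at nine concentrations, then 72 h growth with drug. MTT (2.5 mg/mL solution in PBS) added for 3 h, medium aspirated, formazan dissolved in DMSO, absorbance read at 570 nm. IC50 taken from dose/inhibition curves.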

In assay [13] the test system is MCF7. Kind of assay: Compound was tested for cytotoxicity against MCF-7 human solid tumor cell line; NA=Not active. The assay is classed as functional, cell-based. The method in brief:
as §6

Molecules are shown by their SMILES. pIC50: −log10 of the molar value.

One may read the IC30 as the point of the concentration-response curve where the effect stands at 30%. Lower therefore signals an effect from little substance. Take `CCOc1cc2c3cc(OC)c(OC)cc3c(C)[n+](C)c2c2cc(OC)c(OC)cc12`: the K in the assay with Nucleic Acid [1] amounted to 700000 M⁻¹; in the assay with Nucleic Acid [5], 700000 M⁻¹; in the assay on Nucleic Acid [7], 50000 M⁻¹. Besides, the IC30 was 10 µM in the assay with Caov-3 cell line [2], 10 µM with A549 [3], 1 µM in the assay on MCF7 [4] and 9 µM with HT-29 [6].

For orientation: pIC50 means −log10 of the IC50, conventionally taken in molar units. Read a low pIC50 as a high IC50. Consider `COc1cc2c(ccc3c4cc(OC)c(OC)cc4c[n+](C)c23)cc1O` [FAGARONINE], for which the K with Nucleic Acid [1] amounted to 1e+06 M⁻¹; in the assay with Nucleic Acid [5] it was 1e+06 M⁻¹; in the assay on Nucleic Acid [7], 1.1e+06 M⁻¹. Further, the negative logarithm of the IC50 (pIC50) was 5.40 with MCF7 [8], 6.30 in the assay on Caov-3 cell line [10] and 7.00 in the assay with A549 [11]. In the assay on HT-29 [9], it took 9 µM to reach the 30% level (IC30).

Regarding `CCOc1cc2c3cc(OC)c(OC)cc3c[n+](C)c2c2cc(OC)c(OS(C)(=O)=O)cc12.CS(=O)(=O)[O-]`, the K came to 50000 M⁻¹ in the assay on Nucleic Acid [1], 250000 M⁻¹ with Nucleic Acid [5] and 53000 M⁻¹ in the assay on Nucleic Acid [7]. Besides, the IC50 entry with Caov-3 cell line [12] and with MCF7 [13] was “Not Active” throughout. The molecule further gave a pIC50 in the assay with A549 [11] of 6.30. In the assay on HT-29 [6], the 30% effect concentration (IC30) came out at 1 µM.

Regarding `CCOc1cc2c3cc(OC)c(OC)cc3c[n+](C)c2c2cc(OC)c(OC)cc12`, the figures for the K with Nucleic Acid [1], with Nucleic Acid [5] and in the assay on Nucleic Acid [7] were 2.5e+06 M⁻¹, 250000 M⁻¹ and 100000 M⁻¹, respectively. The pIC50 with MCF7 [8] was 5.70; in the assay on A549 [11] it was 7.10. Also, the IC30 stood at 2 µM with HT-29 [9] and 0.5 µM with Caov-3 cell line [2].

On to `CCOc1cc2c3cc(OC)c(OC)cc3c[n+](C)c2c2cc(OC)c(O)cc12.[I-]`, for which the K with Nucleic Acid [1] is 300000 M⁻¹; with Nucleic Acid [5], 250000 M⁻¹; with Nucleic Acid [7], 60000 M⁻¹. Also, the IC50 entry with Caov-3 cell line [12] and with MCF7 [13] was “Not Active” each time. In addition, in the assay on HT-29 [9], the IC30 came out at 5 µM.

The values are drawn from ChEMBL document CHEMBL1134739, “Synthesis, biological activity and comparative analysis of DNA binding affinities and human DNA topoisomerase I inhibitory activities of novel 12-alkoxy-benzo[c]phenanthridinium salts” (Bioorg Med Chem Lett, 2001).
